The test system of the assay is SK-MEL-5 viability, CellTiter-Glo ATP luminescence, 24 h. In words: SK-MEL-5 parental cell viability, dose response, orthogonal assay for MITF inhibitor project, CellTiter-Glo luminescence, dry powder, set 4 (AID 624366). An outline of the steps: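 Test system – SK-MEL-5 melanoma cells, parental line of primary-screen reporter line · Buffer or medium – phenol red-free growth medium · Dosing – multiple compound doses delivered by pin transfer · Times – 24 h treatment at 37 °C, 5 min RT read · Detection – CellTiter-Glo luminescence measuring cellular ATP · Evaluation – viability via ATP level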
For orientation: ATP-based viability assays read luminescence as a measure of living cells.

Where “and” joins values, the source holds several entries; their conditions need not be identical. Equal values may be shown once. Calls of active or inactive are those of the source.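 Rule for the calls: active = signal drop with fitted AC50 no more than twice the top valid dose in every repeat run; inconclusive = mixed run calls, flat 30 to 70% drop, or poor fit; inactive = the rest.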

For the molecule `CCN(CC)CCNC1=C(Nc2ccccc2)C(=O)c2ccccc2C1=O`, the AC50 was > 70 µM (inactive). The figure for `O=C1C(Nc2ccccc2)=C(c2ccccc2)C(=O)c2ccccc21` is 27.3 µM. The figure for `O=C1C=C(NS(=O)(=O)c2ccccc2)C(=O)c2ccccc21` is 5.83 µM; for `CC(=O)N(C)C1=C(N2CCN(C)CC2)C(=O)c2ccccc2C1=O` it is 5.48 µM.

Regarding `O=C1C(Nc2ccccc2)=C(N2CCCCC2)C(=O)c2ccccc21`, the concentration at half-maximal activity (AC50) is 25.3 µM. The figure for `NC1=C(NC(=O)c2ccccc2)C(=O)c2ccccc2C1=O` is 12.3 µM; for `C=CCNC1=C(Cl)C(=O)c2ccccc2C1=O` it is 15.4 µM; for `COC1=C(NS(=O)(=O)c2ccc(Br)cc2)C(=O)c2ccccc2C1=O` it is 11.3 µM. The figure for `COC1=C(Nc2ccccc2)C(=O)c2ccccc2C1=O` is 3.02 µM; for `NC1=C(NS(=O)(=O)c2ccccc2)C(=O)c2ccccc2C1=O` it is 14 µM; for `NC1=C(NS(=O)(=O)c2cccs2)C(=O)c2ccccc2C1=O` it is 11.3 µM. As for `NC1=C(c2ccc(OC(F)(F)F)cc2)C(=O)c2ccccc2C1=O`, the figure is > 70 µM (inactive); as for `CCN1CCN(C2=C(NC(=O)c3ccc(Br)cc3)C(=O)c3ccccc3C2=O)CC1`, 11 µM. In the case of `COC1=C(NS(=O)(=O)c2cccs2)C(=O)c2ccccc2C1=O`, the AC50 was 23.7 µM. The figure for `C[C@@H](NC1=C(Nc2ccccc2)C(=O)c2ccccc2C1=O)c1ccccc1` is > 70 µM (inactive). The figure for `O=C1C=C(NS(=O)(=O)c2cccs2)C(=O)c2ccccc21` is 9.28 µM; for `CNC1=CC(=O)c2ccccc2C1=O` it is > 70 µM (inactive). The figure for `CCN1CCN(C2=C(NS(=O)(=O)c3ccc(Br)s3)C(=O)c3ccccc3C2=O)CC1` is > 70 µM (inactive); for `O=C(NC1=C(N2CCOCC2)C(=O)c2ccccc2C1=O)c1ccc(Br)cc1` it is > 70 µM (inactive).

For `O=C1C(NS(=O)(=O)c2ccc(Br)s2)=C(N2CCCCC2)C(=O)c2ccccc21`, the concentration at half-maximal activity (AC50) was 23.9 µM. As for `O=C(NC1=C(N2CCCCC2)C(=O)c2ccccc2C1=O)c1ccc(Br)cc1`, the figure is > 70 µM (inactive); as for `O=C1C=C(Nc2ccccc2)C(=O)c2ccccc21`, 3.44 µM and 3.95 µM; as for `CN1CCN(C2=C(NC(=O)c3ccc(Br)cc3)C(=O)c3ccccc3C2=O)CC1`, 8 µM. The figure for `O=C1C(NS(=O)(=O)c2ccc(Br)s2)=C(N2CCOCC2)C(=O)c2ccccc21` is 27.6 µM; for `O=C1C(NS(=O)(=O)c2ccccc2)=C(c2ccccc2)C(=O)c2ccccc21` it is > 70 µM (inactive); for `C=C1C(=O)OC2C1CC/C(C)=C\CCC1(C)OC21` (stereo not given) it is > 70 µM (inactive).

`CC(=O)N(C)C1=C(N2CCCCC2)C(=O)c2ccccc2C1=O`: the half-maximal activity concentration (AC50) is 6.71 µM. With `CC1CCN(CC(CS(=O)(=O)c2ccc([N+](=O)[O-])cc2)N2CCC(C)CC2)CC1` (stereo not given), the AC50 was > 70 µM (inactive). As for `O=C1C(Nc2ccccc2)=C(N2CCSCC2)C(=O)c2ccccc21`, the figure is > 70 µM (inactive); as for `O=C(NC1=C(N2CCSCC2)C(=O)c2ccccc2C1=O)c1ccc(Br)cc1`, > 70 µM (inactive). As for `CN1CCN(C2=C(Nc3ccccc3)C(=O)c3ccccc3C2=O)CC1`, the figure is 34.2 µM; as for `C=CCNC1=C(N(C)C(C)=O)C(=O)c2ccccc2C1=O`, 0.843 µM. Consider `CN1CCN(C2=C(NS(=O)(=O)c3ccc(Br)s3)C(=O)c3ccccc3C2=O)CC1`, for which the AC50 is 23.6 µM. The figure for `CCN(CC)CCCNC1=C(Nc2ccccc2)C(=O)c2ccccc2C1=O` is 24.4 µM; for `O=C1C=C(NS(=O)(=O)c2ccc(Br)cc2)C(=O)c2ccccc21` it is 10 µM; for `O=C1C(Nc2ccccc2)=C(NS(=O)(=O)c2ccccc2[N+](=O)[O-])C(=O)c2ccccc21` it is > 70 µM (inactive). With `Cc1nc2ccccc2n1/N=C/c1ccc([N+](=O)[O-])s1`, the AC50 is > 70 µM (inactive). As for `NC1=C(NS(=O)(=O)c2ccc(Br)cc2)C(=O)c2ccccc2C1=O`, the figure is 28.1 µM; as for `NC1=CC(=O)c2ccccc2C1=O`, 11 µM.

Consider `COC1=C(NS(=O)(=O)c2ccccc2)C(=O)c2ccccc2C1=O`, for which the AC50 was 15.8 µM.

By AC50 is commonly meant the concentration giving half of the maximal activity seen.

These data come from PubChem BioAssay AID624366 (Broad Institute, 2012).
